The term IC50 denotes the point on the concentration scale where inhibition reaches its midpoint. As usually defined, the Kd is the equilibrium constant for the complex coming apart. Higher therefore signals a looser complex.

Positions count from the first letter of the chain named. Primed or numbered codes have the meaning given here. No end group written: not given here. FITC′ = fluorescein isothiocyanate

Five molecules from publication PMC4681580 (Journal of immunology (Baltimore, Md. : 1950), 2015) can be followed below.

The target of experiment [1] is T1, rTAP1/TAP2a (wild type) (Rattus norvegicus, UniProt P36370+P36372).
T1 sequence (P36370 1-725): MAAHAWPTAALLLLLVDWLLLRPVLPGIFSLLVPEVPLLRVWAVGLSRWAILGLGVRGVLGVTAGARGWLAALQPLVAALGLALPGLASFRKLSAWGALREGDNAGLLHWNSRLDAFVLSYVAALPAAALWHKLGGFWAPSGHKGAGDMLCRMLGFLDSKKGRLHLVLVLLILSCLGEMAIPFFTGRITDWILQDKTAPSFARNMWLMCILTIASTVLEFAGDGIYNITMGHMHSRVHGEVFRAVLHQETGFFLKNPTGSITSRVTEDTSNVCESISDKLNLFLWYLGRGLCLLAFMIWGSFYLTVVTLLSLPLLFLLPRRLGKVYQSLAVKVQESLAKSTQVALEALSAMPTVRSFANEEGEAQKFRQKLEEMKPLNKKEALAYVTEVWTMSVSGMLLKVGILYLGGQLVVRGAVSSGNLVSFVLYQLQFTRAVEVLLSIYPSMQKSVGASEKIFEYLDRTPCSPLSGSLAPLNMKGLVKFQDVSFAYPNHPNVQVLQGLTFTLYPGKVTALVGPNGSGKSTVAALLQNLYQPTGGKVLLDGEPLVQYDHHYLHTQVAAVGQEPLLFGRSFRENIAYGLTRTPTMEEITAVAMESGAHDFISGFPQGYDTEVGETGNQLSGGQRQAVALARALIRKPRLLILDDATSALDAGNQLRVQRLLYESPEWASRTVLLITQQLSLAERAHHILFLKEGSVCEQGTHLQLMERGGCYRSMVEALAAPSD
T1 sequence (P36372 1-703): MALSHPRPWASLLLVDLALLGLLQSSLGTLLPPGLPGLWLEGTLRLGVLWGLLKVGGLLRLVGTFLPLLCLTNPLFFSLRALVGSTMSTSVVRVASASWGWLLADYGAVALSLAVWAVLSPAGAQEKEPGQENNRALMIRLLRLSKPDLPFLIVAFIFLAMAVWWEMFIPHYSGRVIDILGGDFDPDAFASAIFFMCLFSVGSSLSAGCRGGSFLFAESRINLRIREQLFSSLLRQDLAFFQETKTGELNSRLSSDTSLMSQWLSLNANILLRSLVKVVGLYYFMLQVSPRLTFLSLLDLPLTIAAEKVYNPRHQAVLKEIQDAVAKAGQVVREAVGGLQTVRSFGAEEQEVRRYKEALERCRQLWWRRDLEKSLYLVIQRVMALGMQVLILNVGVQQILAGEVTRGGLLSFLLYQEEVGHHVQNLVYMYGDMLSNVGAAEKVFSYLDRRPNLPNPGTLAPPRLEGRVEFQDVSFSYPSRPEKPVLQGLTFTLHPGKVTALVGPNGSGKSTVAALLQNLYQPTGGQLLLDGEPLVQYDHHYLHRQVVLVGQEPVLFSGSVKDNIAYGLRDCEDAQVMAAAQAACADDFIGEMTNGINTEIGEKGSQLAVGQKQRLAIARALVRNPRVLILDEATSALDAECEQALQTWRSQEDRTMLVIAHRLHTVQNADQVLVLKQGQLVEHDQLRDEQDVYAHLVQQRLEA
In words: Competitive inhibition of TC6R crosslinking, wild type TAP. Format: binding. Summed up:
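Rat TAP1/TAP2a expressed in baculovirus-infected Sf21 microsomes. Microsomes were incubated with 1 μM FITC-lysine peptide with Cys at position 6, plus unlabeled competitor peptide, on ice for 10 min in PBS pH 7.4. BMOE was added (0.2 mM final) for 10 min at room temperature and quenched with 10 mM DTT. Products were resolved by SDS-PAGE and fluorescence imaged at 520 nm.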

The target of experiment [2] is T2, rTAP1/TAP2a(E218M) (Rattus norvegicus, UniProt P36370+P36372, E218M).
T2 sequence (P36370 1-725): T1 sequence (P36370 1-725)
T2 sequence (P36372 1-703 E218M): T1 sequence (P36372 1-703) with E218M
Briefly: Peptide transport assay, E218M mutant. To be noted: FITC-labeled peptide 1 μM, 37 °C, 5 min, with or without 5 mM ATP. Format: biochemical. In a few lines: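 Sf21 cells were grown to confluence and infected with baculoviruses (MOI 5–20) expressing His-tagged rTAP1 and Flag-tagged rTAP2 variants; microsomes were made after 72 h. Lysis was in 1% NP40, and glycosylated peptide was recovered on Con A-Sepharose. Fluorescence was read in triplicate to give +ATP/−ATP ratios, normalized to wild type (100%) and TAP-free microsomes (0%). Paired two-tailed t-tests were applied.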

The target of experiment [3] is T3, wild type rat TAP1/TAP2a complex (rat) (UniProt P36370).
T3 sequence (P36370 whole entry, looked up): T1 sequence (P36370 1-725)
T3 sequence (P36372 whole entry, looked up): T1 sequence (P36372 1-703)
In words: cross-linking.

The target in experiment [4] is T4, rTAP1/TAP2a(E218M) (rat) (UniProt P36370).
T4 sequence (P36370 1-725 with E218M, looked up): T1 sequence (P36370 1-725)
T4 sequence (P36372 1-703 with E218M, looked up): T1 sequence (P36372 1-703) with E218M
In words: cross-linking.

Experiment [5] deals with T5, rTAP1/TAP2a(E218M/Q262R/S265P/L266F) (rat) (UniProt P36370).
T5 sequence (P36370 1-725 with E218M Q262R S265P L266F, looked up): T1 sequence (P36370 1-725)
T5 sequence (P36372 1-703 with E218M Q262R S265P L266F, looked up): T1 sequence (P36372 1-703) with E218M, Q262R, S265P, L266F
In words: cross-linking.

Regarding RYWANATKSR [RR], the concentration for half-maximal inhibition (IC50) in experiment [1] came out at 0.3 µM. For TVDNK*TAYV, the “effect of mutation on transport efficiency versus wild type” value in experiment [2] is given as “did not significantly affect”. TVDNK(FITC′)CAYR [TVDNK*CAYR (TC6R), FITC-labeled] gave a Kd in experiment [3] of 0.187 µM. Turning to TVDNKTAYR […, unlabeled competitor peptide], the half-maximal inhibitory concentration (IC50) in experiment [3] was > 2 µM.

TVDNK(FITC′)CAYV [TVDNK*CAYV (TC6V), FITC-labeled]: the dissociation constant Kd was 0.417 µM in experiment [3], 0.339 µM in experiment [4] and 0.107 µM in experiment [5].
